According to ChEMBL document CHEMBL4219224, “Structure based drug design and in vitro metabolism study: Discovery of N-(4-methylthiophenyl)-N,2-dimethyl-cyclopenta[d]pyrimidine as a potent microtubule targeting agent” (Bioorg Med Chem, 2018):

How the values were obtained:
[1] = Inhibition of bovine brain tubulin polymerization assessed as reduction in tubulin assembly pretreated for 15 mins followed by GTP addition by spectrophotometric method; parameters: species or system Bos taurus
In short: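 Placed on ice, then 0.4 mM GTP (final) added. Turbidity read at 350 nm after a jump from 0 °C to 30 °C.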

HOP-92 = assay: Growth inhibition of human HOP92 cells incubated for 48 hrs by sulforhodamine B assay; type: functional; details: HOP-92, 48 h
HOP-62 = assay: Growth inhibition of human HOP62 cells incubated for 48 hrs by sulforhodamine B assay; type: functional; details: HOP-62, 48 h
A498 = assay: Growth inhibition of human A498 cells incubated for 48 hrs by sulforhodamine B assay; type: functional; details: A498, 48 h
ACHN = assay: Growth inhibition of human ACHN cells incubated for 48 hrs by sulforhodamine B assay; type: functional
M14 = assay: Growth inhibition of human M14 cells incubated for 48 hrs by sulforhodamine B assay; type: functional; details: M14, 48 h
SF-268 = assay: Growth inhibition of human SF268 cells incubated for 48 hrs by sulforhodamine B assay; type: functional; details: SF-268, 48 h
OVCAR-3 = assay: Growth inhibition of human OVCAR3 cells incubated for 48 hrs by sulforhodamine B assay; type: functional; details: OVCAR-3, 48 h
SR = assay: Growth inhibition of human SR cells incubated for 48 hrs by sulforhodamine B assay; type: functional
HCT-15 = assay: Growth inhibition of human HCT15 cells incubated for 48 hrs by sulforhodamine B assay; type: functional; details: HCT-15, 48 h
HT-29 = assay: Growth inhibition of human HT-29 cells incubated for 48 hrs by sulforhodamine B assay; type: functional; details: HT-29, 48 h
RXF 393 = assay: Growth inhibition of human RXF393 cells incubated for 48 hrs by sulforhodamine B assay; type: functional; details: RXF 393, 48 h
HCT-116 = assay: Growth inhibition of human HCT116 cells incubated for 48 hrs by sulforhodamine B assay; type: functional; details: HCT-116, 48 h
LOX IMVI = assay: Growth inhibition of human LOXIMVI cells incubated for 48 hrs by sulforhodamine B assay; type: functional
NCI-H522 = assay: Growth inhibition of human NCI-H522 cells incubated for 48 hrs by sulforhodamine B assay; type: functional; details: NCI-H522, 48 h
786-0 = assay: Growth inhibition of human 786-0 cells incubated for 48 hrs by sulforhodamine B assay; type: functional; details: 786-0, 48 h
SF-295 = assay: Growth inhibition of human SF295 cells incubated for 48 hrs by sulforhodamine B assay; type: functional; details: SF-295, 48 h
SK-MEL-28 = assay: Growth inhibition of human SK-MEL-28 cells incubated for 48 hrs by sulforhodamine B assay; type: functional; details: SK-MEL-28, 48 h
SK-MEL-5 = assay: Growth inhibition of human SK-MEL-5 cells incubated for 48 hrs by sulforhodamine B assay; type: functional; details: SK-MEL-5, 48 h
U-251 = assay: Growth inhibition of human U251 cells incubated for 48 hrs by sulforhodamine B assay; type: functional; details: U-251, 48 h
[2] = Resistance index, ratio of IC50 for human SKOV3-MDR1-M6/6 cells to IC50 for human SKOV3 cells; type: functional
In short: (§1)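 Antiproliferative IC50 by SRB assay (cellular protein) in each isogenic pair: SK-OV-3 parental versus Pgp-expressing, and parental HeLa versus wild-type βIII-tubulin-expressing HeLa. Rr is the IC50 ratio of the modified line to the parental line. At least three independent experiments, each in triplicate, mean ± SD.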

[3] = Retention time of the compound in human liver microsomes at 20 uM by LC-MS/MS analysis; type: ADME, microsome
In short: (§2)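 Human liver microsomes (both genders; 1.0 mg/mL) in 100 mM PBS pH 7.4 with 3 mM MgCl2 and 10 mM NADPH, preincubated at 37 °C. Reaction started with compound at 20 μM final (from DMSO stock); propranolol 5 μM as control. Aliquots at 0 and 60 min quenched in ice-cold ACN. Analysed by LC/MS/MS on a C18 column, 5–75% B gradient over 30 min, ESI.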

SK-OV-3 [4] = assay: Growth inhibition of human SKOV3 cells incubated for 48 hrs by sulforhodamine B assay; type: functional; details: SK-OV-3, 48 h
BT-549 = assay: Growth inhibition of human BT549 cells incubated for 48 hrs by sulforhodamine B assay; type: functional; details: BT-549, 48 h
HeLa [5] = assay: Antiproliferative activity against human HeLa cells expressing wild type beta3 tubulin by SRB assay; type: functional, cell-based
Bos taurus [6] = organism: Bos taurus; assay: Inhibition of [3H]colchicine binding to bovine brain tubulin at 5 uM measured after 10 mins by scintillation counting method relative to control
In short: (§3)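 Reactions of 0.1 mL held 1.0 μM bovine brain tubulin, 5.0 μM [3H]colchicine, inhibitor at 1.0 or 5.0 μM, colchicine-binding stabilizing components and 5% DMSO, assembled on ice with tubulin added last. Incubated 10 min at 37 °C, stopped with ice water, filtered through DEAE-cellulose filters. Bound radiolabel counted by scintillation.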

A549 = assay: Growth inhibition of human A549/ATCC cells incubated for 48 hrs by sulforhodamine B assay; type: functional; details: A549, 48 h
DU-145 = assay: Growth inhibition of human DU145 cells incubated for 48 hrs by sulforhodamine B assay; type: functional; details: DU-145, 48 h
PC-3 = assay: Growth inhibition of human PC3 cells incubated for 48 hrs by sulforhodamine B assay; type: functional; details: PC-3, 48 h
HeLa [7] = assay: Resistance index, ratio of IC50 for human HeLa cells expressing wild type beta3 tubulin to IC50 for human HeLa cells; type: functional; in short: as §1
MOLT-4 = assay: Growth inhibition of human MOLT4 cells incubated for 48 hrs by sulforhodamine B assay; type: functional; details: MOLT-4, 48 h
NCI-H460 = assay: Growth inhibition of human NCI-H460 cells incubated for 48 hrs by sulforhodamine B assay; type: functional; details: NCI-H460, 48 h
SK-OV-3 [8] = assay: Antiproliferative activity against human SKOV3 cells by SRB assay; type: functional, cell-based
NCI-H23 = assay: Growth inhibition of human NCI-H23 cells incubated for 48 hrs by sulforhodamine B assay; type: functional; details: NCI-H23, 48 h
MDA-MB-435 = assay: Growth inhibition of human MDA-MB-435 cells incubated for 48 hrs by sulforhodamine B assay; type: functional; details: MDA-MB-435, 48 h
Bos taurus [9] = organism: Bos taurus; assay: Inhibition of [3H]colchicine binding to bovine brain tubulin at 1 uM measured after 10 mins by scintillation counting method relative to control; in short: as §3
MCF7 = assay: Growth inhibition of human MCF7 cells incubated for 48 hrs by sulforhodamine B assay; type: functional; details: MCF7, 48 h
[10] = Stability in human liver microsome assessed as parent compound remaining at 20 uM after 60 mins in presence of NADPH by LC-MS/MS analysis; type: ADME; details: liver microsomes, read-out: Stability; in short: as §2
UACC-62 = assay: Growth inhibition of human UACC62 cells incubated for 48 hrs by sulforhodamine B assay; type: functional; details: UACC-62, 48 h
SF-539 = assay: Growth inhibition of human SF539 cells incubated for 48 hrs by sulforhodamine B assay; type: functional; details: SF-539, 48 h

**Q.** For `CSc1ccc(N(C)c2nc(C)nc3c2CCC3)cc1`, which IC50 [1] is on record?
**A.** 1300 nM

**Q.** What about the GI50 (HOP-92) of the same compound?
**A.** < 10 nM

**Q.** What about the GI50 (HOP-62) of the same compound?
**A.** < 10 nM

**Q.** What about the GI50 (A498) of the same compound?
**A.** < 10 nM

**Q.** What about the GI50 (ACHN) of the same compound?
**A.** < 10 nM

**Q.** And the GI50 (M14)?
**A.** < 10 nM

**Q.** And the GI50 (SF-268)?
**A.** < 10 nM

**Q.** What about the GI50 (OVCAR-3) of the same compound?
**A.** < 10 nM

**Q.** What about the GI50 (SR) of the same compound?
**A.** < 10 nM

**Q.** What about the GI50 (HCT-15) of the same compound?
**A.** < 10 nM

**Q.** What about the GI50 (HT-29) of the same compound?
**A.** < 10 nM

**Q.** What about the GI50 (RXF 393) of the same compound?
**A.** < 10 nM

**Q.** What about the GI50 (HCT-116) of the same compound?
**A.** < 10 nM

**Q.** And the GI50 (LOX IMVI)?
**A.** < 10 nM

**Q.** What about the GI50 (NCI-H522) of the same compound?
**A.** < 10 nM

**Q.** What about the GI50 (786-0) of the same compound?
**A.** < 10 nM

**Q.** What about the GI50 (SF-295) of the same compound?
**A.** < 10 nM

**Q.** What about the GI50 (SK-MEL-28) of the same compound?
**A.** > 10 µM

**Q.** What about the GI50 (SK-MEL-5) of the same compound?
**A.** < 10 nM

**Q.** And the GI50 (U-251)?
**A.** < 10 nM

**Q.** What about the “Ratio IC50” value [2] of the same compound?
**A.** 1.3

**Q.** What about the Retention_time [3] of the same compound?
**A.** 17.4 min

**Q.** What about the GI50 (SK-OV-3 [4]) of the same compound?
**A.** < 10 nM

**Q.** And the GI50 (BT-549)?
**A.** < 10 nM

**Q.** And the IC50 (HeLa [5])?
**A.** 5.3 nM

**Q.** And the inhibition (Bos taurus [6])?
**A.** 92%

**Q.** What about the GI50 (A549) of the same compound?
**A.** < 10 nM

**Q.** What about the GI50 (DU-145) of the same compound?
**A.** < 10 nM

**Q.** And the GI50 (PC-3)?
**A.** < 10 nM

**Q.** What about the “Ratio IC50” value (HeLa [7]) of the same compound?
**A.** 0.8

**Q.** And the GI50 (MOLT-4)?
**A.** < 10 nM

**Q.** And the GI50 (NCI-H460)?
**A.** < 10 nM

**Q.** And the IC50 (SK-OV-3 [8])?
**A.** 7.2 nM

**Q.** And the GI50 (NCI-H23)?
**A.** < 10 nM

**Q.** And the GI50 (MDA-MB-435)?
**A.** < 10 nM

**Q.** What about the inhibition (Bos taurus [9]) of the same compound?
**A.** 74%

**Q.** What about the GI50 (MCF7) of the same compound?
**A.** < 10 nM

**Q.** And the remaining at 1 h, 20 µM [10]?
**A.** 46.4%

**Q.** And the GI50 (UACC-62)?
**A.** < 10 nM

**Q.** And the GI50 (SF-539)?
**A.** < 10 nM
